# High-throughput results from PubChem.
# Most compounds without a hit are left out; they make up all but 3.9% or so of the library.
# SR-BI DiI inh: inhibitors of SR-BI mediated HDL lipid uptake, primary screen, ldlA[mSR-BI] cells, fluorescence, single point; ldlA[mSR-BI] CHO cells, DiI-HDL uptake fluorescence, 3 h; inhibition, % at 12.5 µM; AID 488896, 2010; hit rate 0.96% among 320,000;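 active = mean replicate inhibition of at least 70% and a set share of replicates each scoring 70 or more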;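 note: 0% = median of neutral control wells and 100% = median of positive control wells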
# ABCB6 inh MLPCN: ABCB6 transporter inhibitors, primary screen, K562-ABCB6 cells, flow cytometry, MLPCN library; ATP-binding cassette sub-family B member 6 (Homo sapiens), Q9NP58; K562-ABCB6 porphyrin accumulation, 1 h; hits give low values; fluorescence ratio to DMSO, % at 10 µM; hit rate 0.19% among 360,000; AID 602162, 2011;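 active = fluorescence ratio to DMSO below 75%, the collection mean minus 3 SD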;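 note: signal is porphyrin accumulated inside mitochondria; 100% equals median channel fluorescence of DMSO control wells; lower ratio means ABCB6 inhibition with less porphyrin fluorescence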
# Target sequence (Q9NP58 whole entry, looked up): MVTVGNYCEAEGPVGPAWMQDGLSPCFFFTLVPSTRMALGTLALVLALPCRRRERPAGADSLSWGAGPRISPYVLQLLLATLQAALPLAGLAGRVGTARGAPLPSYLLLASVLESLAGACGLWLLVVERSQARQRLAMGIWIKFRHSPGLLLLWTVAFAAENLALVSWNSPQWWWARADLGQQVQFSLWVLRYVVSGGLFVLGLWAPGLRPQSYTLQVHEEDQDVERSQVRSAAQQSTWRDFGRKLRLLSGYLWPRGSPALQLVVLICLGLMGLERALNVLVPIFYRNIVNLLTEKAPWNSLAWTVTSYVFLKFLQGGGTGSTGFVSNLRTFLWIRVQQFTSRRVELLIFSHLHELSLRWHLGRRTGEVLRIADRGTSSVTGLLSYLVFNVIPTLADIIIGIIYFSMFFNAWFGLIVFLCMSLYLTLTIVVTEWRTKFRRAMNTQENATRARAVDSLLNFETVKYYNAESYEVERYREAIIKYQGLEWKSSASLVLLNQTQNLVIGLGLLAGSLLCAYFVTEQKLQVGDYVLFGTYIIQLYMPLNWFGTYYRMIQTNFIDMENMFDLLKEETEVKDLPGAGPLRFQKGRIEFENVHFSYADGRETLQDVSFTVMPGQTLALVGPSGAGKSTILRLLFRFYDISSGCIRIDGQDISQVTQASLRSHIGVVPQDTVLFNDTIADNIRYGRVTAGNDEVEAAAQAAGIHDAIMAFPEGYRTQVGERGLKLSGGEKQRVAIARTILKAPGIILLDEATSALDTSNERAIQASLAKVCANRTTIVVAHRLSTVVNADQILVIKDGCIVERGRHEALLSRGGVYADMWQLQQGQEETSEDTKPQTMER
# SR-BI DiI-HDL act: activators of SR-BI mediated DiI-HDL uptake, primary screen, ldlA[mSR-BI] CHO cells, DiI fluorescence | 3 h; 100 = double the neutral-control signal | activation, % at 12.5 µM | hit rate 0.096% among 320,000;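 active = mean replicate activation of at least 60% and every replicate at or above 60%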;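 note: 0% = median plate neutral-control signal and 100% = twice that signal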
#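 System: CHO ldlA[mSR-BI] cells / Medium: HEPES-buffered (25 mM, pH 7.4) F12 plus 0.5% BSA / Probe or stimulus: labelled HDL, 10 µg/mL / Doses: single compound concentration, delivered by pin transfer / Schedule: 3 h, 37 °C / Measured by: DiI fluorescence, bottom read / Measure: cell-associated DiI fluorescence as measure of HDL uptake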
# AHR act: AHR activators, primary screen, cell-based, luminescence, luciferase reporter, human. Aryl hydrocarbon receptor (Homo sapiens), P35869. AHR-responsive luciferase reporter cells. activation, % at 5 µM. hit rate 2.5% among 320,000. AID 2796, 2010; in the data active = activation above about 47%;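 note: 0% = vehicle wells and 100% = reference agonist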
# HIF activator: HIF pathway transcriptional activators, primary screen, cell-based, U2OS HRE-luciferase, luminescence; activation, % at 7.5 µM (by protocol); AID 1910, 2009; hit rate 0.32% among 300,000; U2OS HRE-luciferase reporter; normalized: DMSO 0%, desferrioxamine 100%;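 active = mean activation of at least 10% of the iron chelator positive control signal, with at least half of replicates also reaching 10%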
# GAA850 FXN act: FXN promoter activators, primary screen, cell-based, luciferase luminescence, HEK293 lucGAA850. HEK293 lucGAA850 FXN promoter luciferase reporter, 24 h; percent of 10 µM SAHA response. activation, % at 6 µM. hit rate 0.56% among 360,000;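 active = activation above the average of all compounds screened plus 3 SD, cutoff fixed separately per campaign, cut at about 7.5% in these data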;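 note: 0% = DMSO wells and 100% = 10 µM SAHA wells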
# GAA30 counter: GAA30 FXN promoter activators, confirmation, counter-screen for GAA850 frataxin promoter activator project, cell-based, luminescence, HEK293, lucGAA30, triplicate | shares compounds with GAA850 FXN act | HEK293 lucGAA30 FXN promoter luciferase, 24 h; DMSO = 0%, 5 µM ipriflavone = 100% | activation, % at 6 µM | hit rate 66% among 1,900;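 active = mean activation above the mean of solvent-only control wells plus 3 SD, cut at about 22% in these data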;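 note: counterscreen of GAA850 promoter hits where activity marks nonselective or luminescence artifacts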
# GAA850 confirm: FXN GAA850 promoter activators in reporter cells, confirmation, cell-based, luminescence, HEK293 lucGAA850, triplicate. shares compounds with GAA850 FXN act. hit rate 86% among 1,900. HEK293 lucGAA850 FXN promoter luciferase reporter, 24 h; 100% = activation by SAHA. activation, % at 6 µM;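 active = mean activation above a set limit taken from the primary screen, cut at about 8% in these data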;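 note: 0% = DMSO wells and 100% = 10 µM SAHA wells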
# * = called active by the depositor; . = no result given.
SMILES,SR-BI DiI inh,ABCB6 inh MLPCN,SR-BI DiI-HDL act,AHR act,HIF activator,GAA850 FXN act,GAA30 counter,GAA850 confirm
COc1ccc(CC(=O)NNC(=O)c2ccccc2)cc1OC,-17,90,17,1,.,2,.,.
CCOC(=O)C1CCN(C(=O)Cc2c(F)cccc2Cl)CC1,-11,87,11,-3,0,2,.,.
CCC1CN(C(=O)NCc2ccccc2)c2cc(C)ccc2O1 (centres undefined),14,98,-14,.,1,-1,.,.
CCN(C[C@H]1N[C@@](CC)(C(=O)OC)[C@H]2C(=O)N(Cc3ccccc3)C(=O)[C@@H]12)C(=O)COc1ccccc1,-9,105,9,0,.,8.0*,28*,14*
Cc1ccc([C@H]2C(C(=O)O)=CC[C@@H](c3ccc(Cl)cc3)N2S(=O)(=O)c2ccc(C)cc2)cc1,2,105,-2,0,.,-2,.,.
COc1ccc2[nH]c(=S)[nH]c2c1,7,84,-7,-3,.,1,.,.
Cc1ccc(O)c(N/C=C/C(=O)c2ccc(F)cc2)c1,34,97,-34,5,2,11*,19,25*
Cc1ccc(-c2cc3c(N=O)c4ccccc4c-3n[nH]2)cc1,-2,98,2,9,-3,-13,.,.
C=CCn1c(SCC(N)=O)nc2scc(-c3ccc(C)o3)c2c1=O,-5,101,5,21,3,8.2*,128*,43*
C=CCOc1ccc2nc(NC(=O)OC)[nH]c2c1,-22,97,22,9,4,7.7*,-12,41*
O=C(N/N=C/c1ccccn1)c1cc([N+](=O)[O-])cc([N+](=O)[O-])c1,-6,96,6,15,2,14*,-82,-17
CN(C)S(=O)(=O)n1cc(/C=C(\NC(=O)c2ccccc2Cl)C(=O)N2CCCC2)c2ccccc21,24,97,-24,2,-1,8.8*,15,11*
O=C(O)c1ccc(N/N=C/c2ccc(-c3ccccc3)cc2)cc1,-4,99,4,.,2,8.7*,88*,31*
CC(C)CCOP(=O)(c1ccc(N(C)C)cc1)C(Nc1ccccc1)c1ccc(N(C)C)cc1 (centres undefined),-17,91,17,7,.,0,.,.
CCn1c(SCC(=O)Nc2oc(-c3ccccc3)c(-c3ccccc3)c2C#N)nnc1-c1cc(OC)cc(OC)c1,33,100,-33,-1,0,13*,12,1
COc1ccc(-c2ccc(=O)n(Cc3cc(=O)n4ccccc4n3)n2)cc1,13,95,-13,11,0,8.1*,20,8.8*
Cc1cc(Cl)ccc1OCCCC(=O)N1CCCCC1,20,98,-20,-5,2,8.6*,79*,31*
COc1ccc(-c2cc(-c3cc(C)ccc3O)[nH]n2)cc1,69,99,-69,27,4,13*,53*,46*
Cn1c(C(=O)N2CCCCCC2)cc2c(=O)n(C)c3ccccc3c21,1,95,-1,27,0,1,.,.
CC1(Cc2c(Cl)cccc2Cl)C(=O)Nc2cc(-c3ccccc3Cl)ccc21 (centres undefined),.,103,.,.,.,-3,.,.
COc1ccc(Cc2nc3ccc(C(=O)N(C)CCO)cc3o2)cc1,-3,95,3,-1,2,1,.,.
C=C1CCC2[C@](C)(CO)[C@H](O)CC[C@@]2(C)[C@@H]1/C=C/C1=CCOC1=O (some centres undefined),-7,95,7,1,0,1,.,.
N#CC(c1ccccc1)(c1ncc(C(F)(F)F)cc1Cl)N1CCOCC1 (centres undefined),-38,106,38,0,0,11*,26*,9.1*
CSc1ccccc1NC(=O)c1cc(C(C)C)on1,21,95,-21,13,4,6,.,.
CN(CCc1ccccn1)C(=O)Nc1cc(Cl)cc(Cl)c1,10,100,-10,3,0,-1,.,.
SMILES,SR-BI DiI inh,ABCB6 inh MLPCN,SR-BI DiI-HDL act,AHR act,HIF activator,GAA850 FXN act,GAA30 counter,GAA850 confirm
CCOc1ccc(NC(=O)CN2CCN(CC(=O)Nc3ccc(OC)cc3OC)CC2)cc1,62,91,-62,0,0,0,.,.
CCC(C)(C)NC(=O)C(NS(=O)(=O)c1cccs1)c1ccccc1 (centres undefined),-5,99,5,0,0,10*,15,10*
CCCCNc1ccc(C(F)(F)F)cc1S(=O)(=O)NCCc1ccc(F)cc1,37,97,-37,.,.,12*,33*,17*
COc1ccccc1NC(=O)c1coc(=O)c(Br)c1,-15,99,15,2,1,7.9*,129*,69*
Cn1c(CCN2CCCCC2)nc2cc([N+](=O)[O-])ccc21,5,100,-5,-1,0,7.7*,18,17*
O=C(O)/C=C/C(=O)NCc1cn(-c2ccccc2)nc1-c1cccc(Br)c1,-20,102,20,-2,0,8.2*,30*,13*
COC(=O)[C@]1(C)N[C@H](CN(C)C(=O)Nc2ccc(Cl)cc2)[C@@H]2C(=O)N(Cc3ccccc3)C(=O)[C@@H]21,16,100,-16,0,.,18*,24*,13*
CCCCNc1nc(N)nc(-c2cc(Cl)ccc2O)n1,33,101,-33,26,13*,14*,133*,73*
Cc1cc(Br)ccc1NC(=O)CNC(=O)Cn1ncc(Cl)c(Cl)c1=O,2,89,-2,4,-6,8.7*,1,-16
O=C(N[C@@H]1C/C=C\C[C@@H](CC(=O)N(CCO)Cc2ccccc2)C(=O)NC[C@H](c2ccccc2)OC1=O)OCC1c2ccccc2-c2ccccc21,53,101,-53,1,.,-5,.,.
CC(=O)Oc1oc(-c2ccccc2)nc1C=Nc1ccc(N(C)C)cc1,14,98,-14,5,1,0,.,.
CCOc1ccc2oc(C(=O)NCC(c3ccco3)N(C)C)c(C)c2c1 (centres undefined),-4,99,4,.,.,-1,.,.
CC(=O)c1c(C)[nH]c(C(=O)Nc2ccc(S(=O)(=O)N(C)C)cc2)c1C,-2,94,2,6,0,2,.,.
